Experimental findings from ChEMBL document CHEMBL1122999 (J Med Chem, 1985) are described below.

The species entered for data set [1] is Rattus norvegicus. As to the kind of experiment: Inhibition of GABA uptake from rat diencephalon-midbrain. It counts as functional. The method, boiled down: (§1)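 P2 synaptosomal fraction prepared from rat brain in 0.32 M sucrose by 1000g and 16500g spins. About 150 µg protein preincubated 15 min at 37 °C with inhibitor in oxygenated Tris/NaCl buffer, pH 7.4, containing 2.7 mM CaCl2 and 10 µM aminooxyacetic acid. Uptake of 1 µM [3H]GABA run for 3 min, then filtered and counted. Accumulation at 0 °C subtracted. Screening at 10, 1 and 0.1 µM in quadruplicate on pooled diencephalon-midbrain tissue.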

The species entered for data set [2] is Rattus norvegicus. As to the kind of experiment: (§2) Inhibition of Norepinephrine uptake from rat diencephalon-midbrain. It counts as functional.
Data set [3] is filed under the species Rattus norvegicus. The data set can be described thus: Inhibition of GABA uptake from rat diencephalon-midbrain at 10 uM concentration. It counts as functional. The essentials: as §1
For data set [4], the species on record is Rattus norvegicus. The data set can be described thus: Inhibition of GABA uptake from rat diencephalon-midbrain at 100 uM concentration. It counts as functional.
In data set [5] the target is T1, GABA-A receptor; anion channel (Rattus norvegicus) (UniProt O09028+P15431+P18506+P18508+P19969+P20236+P23574+P23576+P28471+P28473+P30191+P62813+P63079+P63138+Q91ZM7+Q9ES14). As to the kind of experiment: Displacement of [3H]- muscimol from GABA-A receptor from rat cerebellum membrane at 100 uM. It counts as tissue-based.
Data set [6] concerns the target Norepinephrine transporter (Rattus norvegicus, UniProt Q9WTR4). Described as §2.
Data set [7] in a line: (§3) Inhibition of GABA uptake from rat diencephalon-midbrain,. The method, boiled down:
as §1

In data set [8] the target is T2, Glutamate decarboxylase 1 (Rattus norvegicus) (UniProt P18088).
T2 sequence (whole entry): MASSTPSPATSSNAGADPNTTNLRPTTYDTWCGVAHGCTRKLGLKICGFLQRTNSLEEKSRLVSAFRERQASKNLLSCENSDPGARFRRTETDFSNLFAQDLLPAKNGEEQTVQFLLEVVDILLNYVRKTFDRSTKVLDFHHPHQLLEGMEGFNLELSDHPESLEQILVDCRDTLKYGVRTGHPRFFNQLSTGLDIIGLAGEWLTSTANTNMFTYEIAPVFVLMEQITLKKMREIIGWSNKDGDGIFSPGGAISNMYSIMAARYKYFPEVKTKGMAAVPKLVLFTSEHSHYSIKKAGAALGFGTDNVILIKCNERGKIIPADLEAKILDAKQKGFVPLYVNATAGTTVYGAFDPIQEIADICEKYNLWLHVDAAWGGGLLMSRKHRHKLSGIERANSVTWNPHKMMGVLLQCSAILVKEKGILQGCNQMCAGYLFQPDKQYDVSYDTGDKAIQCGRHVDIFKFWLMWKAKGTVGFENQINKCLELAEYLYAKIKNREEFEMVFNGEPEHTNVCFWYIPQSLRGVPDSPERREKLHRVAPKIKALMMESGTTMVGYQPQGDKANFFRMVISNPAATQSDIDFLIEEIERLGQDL
The data set can be described thus: Percent of enzyme inhibition by Glutamate decarboxylase assay method. The settings on record: concentration not given here. The essentials:
(§4)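 Homogenate of rat diencephalon-midbrain in phosphate buffer pH 6.5 with Triton X-100. Incubated with 5 mM l-glutamate, 10 µM pyridoxal phosphate and test agent at 1 mM final, 30 min at 37 °C. Stopped by boiling; boiled-enzyme blanks used. GABA formed quantified fluorometrically with GABAase and NADPH.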

Data set [9] concerns the target Serotonin 1 (5-HT1) receptor (Rattus norvegicus) (UniProt P28564+P30940+P19327+P28565). The data set can be described thus: Percent inhibition of 5-hydroxytryptamine 1 receptor from rat cortex membrane using [3H]- serotonin as radioligand at 33 uM.
The nature of data set [10]: Distribution coefficient was evaluated. It counts as physicochemical. The settings on record: octanol/water. The method, boiled down:
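Distribution coefficient (log D) measured between 1-octanol and phosphate buffer, pH 7.4.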

Data set [11] in a line: Dissociation constant pKa (CO2H) was evaluated. It counts as physicochemical.
The nature of data set [12]: Dissociation constant pKa (N) was evaluated. It counts as physicochemical.
The target of data set [13] is Adrenergic receptor alpha-1 (Rattus norvegicus) (UniProt P15823+P23944+P43140). The data set can be described thus: Percent inhibition of alpha-1 adrenergic receptor from rat cortical membrane using [3H]- WB-4101 as radioligand at 10 uM. The method, boiled down:
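Rat cortical membranes labelled with 0.22 nM [3H]WB4101 (KD 0.306 nM). Nonspecific binding defined with 100 µM norepinephrine.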

Data set [14] addresses T1, GABA-A receptor; anion channel (Rattus norvegicus). As to the kind of experiment: Percent inhibition of [3H]- Diazepam binding to GABA-A Benzodiazepine receptor of rat frontal cortex membranes. It counts as cell membranes. Conditions: Membrane, concentration not given here. The essentials:
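Rat frontal cortex membranes with 1.5 nM [3H]diazepam (KD 9.7 nM). Nonspecific binding defined with 3 µM diazepam.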

The target in data set [15] is D(2) dopamine receptor (Rattus norvegicus) (UniProt P61169). As to the kind of experiment: Percent inhibition of Dopamine receptor D2 from rat striatal membrane using [3H]- spiroperidol as radioligand at 50 uM. The essentials: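 Rat striatal membranes with 0.22 nM [3H]spiroperidol (KD 0.287 nM). Nonspecific binding defined with 1 µM d-butaclamol.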
Chain of D(2) dopamine receptor (Rattus norvegicus) (P61169 whole entry): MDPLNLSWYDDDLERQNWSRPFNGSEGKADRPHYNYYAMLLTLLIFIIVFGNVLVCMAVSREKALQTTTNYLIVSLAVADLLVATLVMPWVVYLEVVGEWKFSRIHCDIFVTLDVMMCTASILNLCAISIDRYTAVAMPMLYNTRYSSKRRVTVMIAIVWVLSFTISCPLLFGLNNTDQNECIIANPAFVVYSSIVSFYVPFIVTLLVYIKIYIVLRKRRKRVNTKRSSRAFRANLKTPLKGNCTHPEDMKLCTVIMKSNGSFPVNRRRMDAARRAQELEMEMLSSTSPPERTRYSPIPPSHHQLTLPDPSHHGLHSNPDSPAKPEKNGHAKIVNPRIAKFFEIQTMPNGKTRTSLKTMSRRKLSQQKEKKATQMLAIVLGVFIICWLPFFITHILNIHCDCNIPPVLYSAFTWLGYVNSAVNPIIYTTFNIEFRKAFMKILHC
Data set [16] addresses 4-aminobutyrate aminotransferase, mitochondrial (Rattus norvegicus) (UniProt P50554). The data set can be described thus: Percent inhibition of Gamma-amino-N-butyrate transaminase from rat was evaluated. Conditions: concentration not given here. The method, boiled down:
(§5)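 Rat diencephalon-midbrain homogenate in Tris-HCl pH 8.0 with Triton X-100. Incubated with 2 mM α-ketoglutarate, 0.2 mM GABA and 20 µM pyridoxal phosphate, test agent at 1 mM final, 30 min at 37 °C. Blanks held at 4 °C. Glutamate formed read fluorometrically as NADH via glutamate dehydrogenase.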

The target in data set [17] is T2, Glutamate decarboxylase 1 (Rattus norvegicus). The data set can be described thus: Percent inhibition of Glutamate decarboxylase from rat was evaluated. Conditions: concentration not given here. The essentials: as §4
In data set [18] the target is Muscarinic acetylcholine receptor (Rattus norvegicus) (UniProt P08482+P08483+P08485+P08911+P10980). As to the kind of experiment: Percent inhibition of Muscarinic acetylcholine receptor from rat striatal membrane using [3H]- QNB as radioligand at 100 uM. The essentials: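 Displacement on rat striatal membranes using 0.23 nM [3H]QNB (KD 0.20 nM). Nonspecific binding defined with 1 µM atropine.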

Data set [19] is filed under the species Rattus norvegicus. Described as §3. It counts as functional, organism-based.
A short description of data set [20]: Dissociation constant pKa (CO2H) of the compound. It counts as physicochemical.
Data set [21] is described as follows: Dissociation constant pKa (N) of the compound. It counts as physicochemical.
Data set [22] has as its target 4-aminobutyrate aminotransferase, mitochondrial (Rattus norvegicus) (UniProt P50554). The data set can be described thus: Percent of enzyme inhibition by Gamma-amino-N-butyrate transaminase assay method. Conditions: concentration not given here. The method, boiled down: as §5
Data set [23] has as its target T2, Glutamate decarboxylase 1 (Rattus norvegicus). As to the kind of experiment: Percent of enzyme inhibition by Glutamate decarboxylase (GAD) assay method. Conditions: concentration not given here. The essentials: as §4
Data set [24] is filed under the species Rattus norvegicus. As to the kind of experiment: Inhibition of GABA uptake from rat diencephalon-midbrain at 1 uM concentration. It counts as functional. The method, boiled down:
as §1

For data set [25], the target named is T1, GABA-A receptor; anion channel (Rattus norvegicus). Conditions: Cerebellum, 0.003-0.006 uM.
Data set [26] deals with GABA-A receptor; anion channel. The data set can be described thus: Displacement of [3H]- muscimol from GABA-A receptor from rat cerebellum membrane at 0.24-0.45 uM. It counts as tissue-based.
The nature of data set [27]: as §3. The settings on record: concentration not given here. The method, boiled down:
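Rat diencephalon-midbrain P2 synaptosomal fraction (0.32 M sucrose homogenate, differential centrifugation), pooled from three rats. Preincubated 15 min at 37 °C with inhibitor in oxygenated Tris/NaCl buffer pH 7.4 containing 2.7 mM CaCl2 and 10 µM aminooxyacetic acid. Then 3 min uptake of 1 µM [3H]GABA, filtration, scintillation counting, minus 0 °C uptake. Screened at 10, 1, 0.1 µM in quadruplicate.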

Chain of Norepinephrine transporter (Q9WTR4 whole entry): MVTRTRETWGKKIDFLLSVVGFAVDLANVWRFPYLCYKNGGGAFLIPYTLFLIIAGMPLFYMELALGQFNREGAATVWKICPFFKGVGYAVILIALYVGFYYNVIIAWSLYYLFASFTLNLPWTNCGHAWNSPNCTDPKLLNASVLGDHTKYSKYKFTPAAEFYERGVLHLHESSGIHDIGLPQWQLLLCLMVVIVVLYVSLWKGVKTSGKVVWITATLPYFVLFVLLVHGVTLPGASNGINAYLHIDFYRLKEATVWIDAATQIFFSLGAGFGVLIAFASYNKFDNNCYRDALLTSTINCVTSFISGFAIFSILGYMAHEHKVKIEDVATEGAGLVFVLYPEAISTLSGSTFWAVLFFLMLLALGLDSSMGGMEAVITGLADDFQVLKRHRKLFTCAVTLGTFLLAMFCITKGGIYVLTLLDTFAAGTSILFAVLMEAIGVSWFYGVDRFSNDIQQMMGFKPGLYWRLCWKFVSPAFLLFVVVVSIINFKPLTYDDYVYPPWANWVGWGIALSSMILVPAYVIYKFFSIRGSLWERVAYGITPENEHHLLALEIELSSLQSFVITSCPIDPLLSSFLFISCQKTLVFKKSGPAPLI
Chain of 4-aminobutyrate aminotransferase, mitochondrial (Rattus norvegicus) (P50554 28-500 limits assumed): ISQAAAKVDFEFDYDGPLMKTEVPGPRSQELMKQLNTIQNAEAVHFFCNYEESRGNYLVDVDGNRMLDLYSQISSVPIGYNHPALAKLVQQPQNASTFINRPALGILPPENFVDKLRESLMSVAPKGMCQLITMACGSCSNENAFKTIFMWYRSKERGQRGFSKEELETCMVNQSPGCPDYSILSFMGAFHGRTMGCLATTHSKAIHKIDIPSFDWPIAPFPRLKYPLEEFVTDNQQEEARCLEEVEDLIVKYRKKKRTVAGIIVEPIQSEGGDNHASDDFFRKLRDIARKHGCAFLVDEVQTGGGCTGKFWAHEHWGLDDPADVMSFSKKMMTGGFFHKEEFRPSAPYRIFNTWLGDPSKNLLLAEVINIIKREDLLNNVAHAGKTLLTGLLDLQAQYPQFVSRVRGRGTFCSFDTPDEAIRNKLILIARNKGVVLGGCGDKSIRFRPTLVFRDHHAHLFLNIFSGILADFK

`O=C(O)[C@H]1CCCNC1` [(S)-NIPECOTIC ACID] registered an IC50 in the data set filed under Rattus norvegicus [1] of 9.88 µM.
As for `O=C(O)C1CCCC(NCCC=C(c2ccccc2)c2ccccc2)C1` (configuration not stated), the 50% inhibitory concentration (IC50) in the data set listed under Rattus norvegicus [2] was 29.9 µM. In the data set listed under Rattus norvegicus [3], this molecule displayed an Inhibition of 54%.
Regarding `CN(C)CCCN1c2ccccc2CCc2ccccc21` [IMIPRAMINE], the IC50 in the data set listed under Rattus norvegicus [2] was 0.027 µM. The same molecule came in with an Inhibition in the data set listed under Rattus norvegicus [4] of 68%.
In turn, `O=C(O)C1CN(CCC=C(c2ccccc2)c2ccccc2)CCC1O` (configuration not stated) returned an inhibition in data set [5] of 48%. Also, the IC50 in [6] was 33.6 µM; in data set [7], 0.26 µM.
For the molecule `NNC(=O)c1ccncc1`, the inhibition in [8] turned out to be 42%.
In the case of `O=C(O)CC1CCN(CCC=C(c2ccccc2)c2ccccc2)C1` (configuration not stated), in [5], the inhibition amounted to 20%. Also, the values for the IC50 in data set [6] and in data set [7] were 108 µM and 0.12 µM, respectively.
Take `O=C(O)C1CCCN(CCCC(c2ccccc2)c2ccccc2)C1` (configuration not stated): the Inhibition in the data set listed under Rattus norvegicus [3] stood at 27%.
`O=C(O)C1CCCN(CC=C(c2ccccc2)c2ccccc2)C1` (configuration not stated) displayed an Inhibition in the data set filed under Rattus norvegicus [3] of 5%.
As to `O=C(O)C1CCCN(CCC=C(c2ccccc2)c2ccccc2)C1` (configuration not stated), the inhibition turned out to be 16% in data set [9]; 12% in data set [13]; 21% in data set [14]; 22% in data set [15]; 12% in data set [16]; 7% in data set [17]. The inhibition was determined as 8% in data set [5] and 12% in data set [18]. Further, the logD in data set [10] was determined as 1.14. For the same molecule, the pKa in data set [11] came to 3.32; in [12] it was 9.36. Besides, the concentration for half-maximal inhibition (IC50) in the data set listed under Rattus norvegicus [19] came out at 0.2 µM; in the data set filed under Rattus norvegicus [2] it was 117 µM.
In the data set listed under Rattus norvegicus [19], `NC1CCCC(C(=O)O)C1` (configuration not stated) showed a 50% inhibitory concentration (IC50) of 8.13 µM.
The molecule `O=C(O)[C@@H]1CCCNC1` [(R)-NIPECOTIC ACID] had an IC50 in the data set filed under Rattus norvegicus [19] of 1.69 µM.
Take `O=C(O)C1=CCCN(CCC=C(c2ccccc2)c2ccccc2)C1`: the inhibition came out at 5% in data set [14], 9% in data set [16], 7% in [17] and 8% in data set [5]. Besides, the IC50 was determined as 0.2 µM in the data set filed under Rattus norvegicus [19] and 58.2 µM in the data set filed under Rattus norvegicus [2].
For `O=C(O)CCCNCCC=C(c1ccccc1)c1ccccc1`, in [5], the inhibition came to 35%. Besides, the figures for the concentration for half-maximal inhibition (IC50) in [6] and in data set [7] were 35.1 µM and 16.5 µM, respectively.
Regarding `O=C(O)C1CCCNC1` (configuration not stated) [NIPECOTIC ACID], the pKa in [20] worked out at 3.45; in data set [21] it was 10.3. Also, the inhibition in data set [22] amounted to 3%; in data set [8], 0%. In the data set filed under Rattus norvegicus [19], this molecule showed a half-inhibitory concentration (IC50) of 3.94 µM.
As to `O=C(O)C1=CCCNC1` [GUVACINE], the figures for the inhibition in data set [22], in data set [5] and in data set [23] were 7%, 27% and 0%, respectively. For the same molecule, the IC50 in the data set filed under Rattus norvegicus [19] was 4.92 µM.
`O=C(O)C1CCCN(CCCC=C(c2ccccc2)c2ccccc2)C1` (configuration not stated) registered an Inhibition in the data set listed under Rattus norvegicus [24] of 31%.
With `NOCC(=O)O`, in data set [22], the inhibition came out at 83%.
`NCc1cc(O)no1` came in with an inhibition in [25] of 0.004%.
With `O=C(O)[C@@H]1CCCN(CCC=C(c2ccccc2)c2ccccc2)C1`, the IC50 is 0.11 µM in the data set listed under Rattus norvegicus [19] and 123 µM in the data set listed under Rattus norvegicus [2].
In the data set filed under Rattus norvegicus [4], `CCOC(=O)C1CCCNC1` (configuration not stated) displayed an Inhibition of 52%.
`CCOC(=O)C1CCCN(CCC=C(c2ccccc2)c2ccccc2)C1` (configuration not stated) showed an Increase in the data set filed under Rattus norvegicus [4] of 17%.
For `O=C(O)CC1CCNC1` (configuration not stated), the IC50 was 0.33 µM in [26] and 1.54 µM in the data set filed under Rattus norvegicus [19].
Regarding `COC(=O)C1=CCCNC1`, in data set [27], the inhibition came out at 4%.
For `O=C(O)C1CNCCC1O` (configuration not stated), the inhibition in data set [5] turned out to be 10%. The 50% inhibitory concentration (IC50) in the data set listed under Rattus norvegicus [19] was 4.56 µM. The Inhibition in the data set listed under Rattus norvegicus [2] is reported as 7%.
With `O=C(O)[C@H]1CCCN(CCC=C(c2ccccc2)c2ccccc2)C1`, the IC50 in the data set listed under Rattus norvegicus [19] is 1.91 µM; in the data set filed under Rattus norvegicus [2], 180 µM.
